CHO parental Ca = counter-screen for OX1R antagonists: effect in parental CHO cells | parental CHO-K1, ATP-induced calcium, Fluo-8 fluorescence | AID 463079 | inhibition, % at 5.6 µM | 330,000 compounds, 0.63% hits;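 active = inhibition above that plate's mean sample inhibition plus 3 SD, cut at about 26% in these data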;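 note: 0% = ATP-challenged DMSO wells and 100% = DMSO wells without ATP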
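Test system: untransfected parental CHO cell line. Compound: one dose, 5.6 µM nominal. Detection: intracellular calcium via Fluo-8 no-wash fluorescent dye. Measure: % inhibition. Benchmarks: ATP-challenged DMSO wells low, unchallenged DMSO wells high.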
TRPN1 ag = activates the zebrafish TRPN1 channel; 220,000 compounds, 0.18% hits; HEK293 zebrafish TRPN1-YFP, Fluo-8 calcium fluorescence; 100% = response to 87 µM carbachol; AID 1424; activation, % at 3 µM;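 active = activation above its plate's cutoff, the mean activation of test wells on that plate plus 3 SD, cut at about 19% in these data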;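 note: 0% = DMSO alone and 100% = 87 µM carbachol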
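Material: zebrafish TRPN1-YFP in HEK293 cells. Doses: one dose of 3 µM, 0.3% DMSO. Incubation: dye 1 h 37 °C plus 30 min RT. Measured by: intracellular calcium fluorescence with Fluo-8.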
GPR7 antag = blocks human GPR7 receptor signaling; GPR7-expressing cells, fluorescence antagonist assay; inhibition, % at 4.4 µM; 290,000 compounds, 1.1% hits; AID 1861; in the data active = inhibition above about 16%, passing the limit was not always enough;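 note: cells stimulated with the agonist NPW; 0% = agonist with vehicle and 100% = vehicle without agonist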
OX1R antag-1 = antagonists of human orexin 1 receptor (OX1R). 330,000 compounds, 1.8% hits. O43613. OX1R-expressing cells, FRET antagonist read-out. AID 485270. inhibition, % at 6.6 µM; in the data active = inhibition mostly above about 38%, no sharp cut-off; inactive = mostly below about 40%;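 note: 0% = agonist challenge alone and 100% = reference antagonist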
TRPML3 agonist = activates the human TRPML3 channel; Q8TDD5; HEK293 TRPML3-YFP, Fluo-8 calcium fluorescence; 100% = the carbachol control signal; activation, % at 3 µM; 220,000 compounds, 0.29% hits; AID 1448;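 active = activation above its plate's cutoff, the mean activation of the plate's test wells plus 3 SD, cut at about 12% in these data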;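 note: 0% = DMSO only wells and 100% = carbachol wells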
Target sequence (Q8TDD5 whole entry, looked up): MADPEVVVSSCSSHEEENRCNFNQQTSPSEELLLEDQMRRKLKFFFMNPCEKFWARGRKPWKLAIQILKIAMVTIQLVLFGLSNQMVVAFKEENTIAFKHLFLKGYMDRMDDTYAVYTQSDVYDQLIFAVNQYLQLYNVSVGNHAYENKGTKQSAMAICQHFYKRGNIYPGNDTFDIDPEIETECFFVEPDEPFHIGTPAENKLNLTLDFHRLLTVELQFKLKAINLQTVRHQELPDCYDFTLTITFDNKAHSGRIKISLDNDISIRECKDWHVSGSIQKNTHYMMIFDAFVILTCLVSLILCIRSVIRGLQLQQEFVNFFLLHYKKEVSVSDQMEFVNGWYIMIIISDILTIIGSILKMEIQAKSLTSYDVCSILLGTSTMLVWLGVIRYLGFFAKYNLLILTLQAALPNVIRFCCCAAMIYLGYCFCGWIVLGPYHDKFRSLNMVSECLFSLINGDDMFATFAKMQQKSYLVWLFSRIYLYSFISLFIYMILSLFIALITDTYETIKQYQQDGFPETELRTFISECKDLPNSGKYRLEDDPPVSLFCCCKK
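Test system – HEK293 line with stable expression of human TRPML3-YFP channel · Control set – carbachol 87 µM final as high control (100%), DMSO as low control (0%) · Signal – Fluo-8 calcium dye fluorescence, ex 470-495, em 515-575 nm · Incubation – 1-h 37 °C dye load, 5-s basal, 120-s post-compound reads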
OX1R antag-2 = human HCRTR1 antagonism; O43613; CHO/OX1R cells, Fluo-8 calcium fluorescence, orexin A; inhibition, % at 5 µM; 330,000 compounds, 0.43% hits; AID 434989;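 active = inhibition above its plate's threshold, mean inhibition of all tested compounds on the plate plus 3 SD, cut at about 37% in these data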;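 note: 0% = orexin A challenge wells and 100% = SB-334867-A antagonist wells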
OX1R HTRF conf = confirmation of human orexin 1 receptor antagonists, HTRF format; shares compounds with OX1R antag-1; 1,800 compounds, 49% hits; OX1R-expressing cells, HTRF antagonist assay; inhibition, % at 6.6 µM; in the data active = inhibition above about 55%;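 note: CHO cells expressing OX1R stimulated with orexin A at about EC80; 0% = agonist challenge alone and 100% = reference antagonist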
CHO-K1 HTRF cnt = counter-screen: parental CHO-K1 HTRF response; shares compounds with OX1R antag-1; parental CHO-K1 cells, HTRF counterscreen; inhibition, % at 6.6 µM; 1,800 compounds, 48% hits; AID 493232; in the data active = inhibition above about 17%;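 note: 0% = agonist challenge with vehicle and 100% = vehicle alone without agonist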
* hit, by the source's call. Shown are actives, neighbours in structure and some others; about 3.2% of the full set was active somewhere.

Results for OCCCCCN=c1cc(-c2ccccc2)oc2ccc(Cl)cc12 ?
CHO parental Ca: -23; TRPN1 ag: -2; GPR7 antag: 2; OX1R antag-1: 82*; TRPML3 agonist: -1; OX1R antag-2: -27; OX1R HTRF conf: 54; CHO-K1 HTRF cnt: 54*

How did O=C(c1ccccc1Cl)N(Cc1ccc(Br)cc1)N1C(=O)CCC1=O do in these assays?
CHO parental Ca: 3; TRPN1 ag: 2; GPR7 antag: 4; OX1R antag-1: 21; TRPML3 agonist: 1; OX1R antag-2: -15

What do the screens show for `CN(C)S(=O)(=O)c1cc(NC(=O)CNCCN2CCOCC2)ccc1Cl`?
CHO parental Ca: -9; TRPN1 ag: 1; GPR7 antag: -9; OX1R antag-1: 15; TRPML3 agonist: 0; OX1R antag-2: -11

Results for CCOc1cccc2sc(N(CCN(C)C)C(=O)/C=C/c3cccs3)nc12 ?
CHO parental Ca: -12; GPR7 antag: 6; OX1R antag-1: 9; OX1R antag-2: -19

Results for Oc1ccc(NC(=S)N=Nc2c(O)[nH]c3ccccc23)cc1 ?
CHO parental Ca: -7; TRPN1 ag: -1; GPR7 antag: -2; OX1R antag-1: 92*; TRPML3 agonist: 0; OX1R antag-2: -4; OX1R HTRF conf: 80*; CHO-K1 HTRF cnt: 7

How did CC(CC1C(C#N)=C(N)SC(N)=C1C#N)c1ccccc1 (stereo unspecified) do in these assays?
CHO parental Ca: 9; TRPN1 ag: 8; GPR7 antag: 1; OX1R antag-1: 88*; TRPML3 agonist: 3; OX1R antag-2: 8; OX1R HTRF conf: 24; CHO-K1 HTRF cnt: 2

What do the screens show for `CCOc1ccccc1N(CC(=O)NCCSc1ccccn1)S(=O)(=O)c1ccccc1`?
CHO parental Ca: -37; GPR7 antag: 2; OX1R antag-1: 80*; OX1R antag-2: 16; OX1R HTRF conf: 77*; CHO-K1 HTRF cnt: 8

What do the screens show for `CCCOc1cccc(NC(=O)c2cc(C)oc2C)c1`?
CHO parental Ca: -35; TRPN1 ag: -2; GPR7 antag: -10; OX1R antag-1: 78*; TRPML3 agonist: -1; OX1R antag-2: -47; OX1R HTRF conf: 20; CHO-K1 HTRF cnt: 13

Results for COc1cc(CNC2CCCC2)cc(Cl)c1OCc1ccccc1Cl ?
CHO parental Ca: 2; TRPN1 ag: 0; GPR7 antag: 9; OX1R antag-1: 13; TRPML3 agonist: 0; OX1R antag-2: 6

What do the screens show for `O=C(Nc1cc(S(=O)(=O)N2CCCCC2)ccc1O)c1ccccc1NS(=O)(=O)c1ccc(F)c(F)c1`?
CHO parental Ca: -17; TRPN1 ag: 0; GPR7 antag: -11; OX1R antag-1: 83*; TRPML3 agonist: -1; OX1R antag-2: 12; OX1R HTRF conf: 42; CHO-K1 HTRF cnt: 2

How did CCn1cnc2cc(NCc3ccc(OC)cc3)ccc21 do in these assays?
CHO parental Ca: -5; TRPN1 ag: 0; GPR7 antag: 3; OX1R antag-1: 7; TRPML3 agonist: 0; OX1R antag-2: -1

How did Cc1cc(C)n2nc(-c3cccc(Br)c3)cc2n1 do in these assays?
CHO parental Ca: -11; GPR7 antag: -8; OX1R antag-1: 85*; OX1R antag-2: 33; OX1R HTRF conf: 90*; CHO-K1 HTRF cnt: -3

Results for CC(=O)Nc1ccc(C)c([N+](=O)[O-])c1 ?
CHO parental Ca: 8; TRPN1 ag: 0; GPR7 antag: -5; OX1R antag-1: 12; TRPML3 agonist: 1; OX1R antag-2: -7

How did NC(=O)c1c(NC(=O)c2ccncc2)sc2c1CCCC2 do in these assays?
CHO parental Ca: -11; TRPN1 ag: 1; GPR7 antag: -8; OX1R antag-1: 20; TRPML3 agonist: 0; OX1R antag-2: -30

What do the screens show for `C[C@@H](C(=O)Nc1ccc2ccccc2c1)[C@H]1C[C@]1(C)[C@H](NC(=O)c1cccnc1)c1ccccc1`?
CHO parental Ca: -31; TRPN1 ag: -1; GPR7 antag: 17; OX1R antag-1: 80*; TRPML3 agonist: -1; OX1R antag-2: 26; OX1R HTRF conf: 72*; CHO-K1 HTRF cnt: -4

Results for O=C(CCNC(=O)c1ccc([N+](=O)[O-])cc1)N/N=C/c1ccc(F)cc1 ?
CHO parental Ca: 7; TRPN1 ag: 0; GPR7 antag: -13; OX1R antag-1: 78*; TRPML3 agonist: 1; OX1R antag-2: -27; OX1R HTRF conf: 24; CHO-K1 HTRF cnt: 27*

What do the screens show for `Oc1cc2c(cc1CN1CCN(c3ncccn3)CC1)OCO2`?
CHO parental Ca: 1; GPR7 antag: -6; OX1R antag-1: 19; OX1R antag-2: -1

Results for Cc1c(N/N=C(\C#N)C(=O)c2ccc(Cl)cc2)c(=O)n(-c2ccccc2)n1C ?
CHO parental Ca: -8; TRPN1 ag: 4; GPR7 antag: -3; OX1R antag-1: 5; TRPML3 agonist: 3; OX1R antag-2: 16

Results for Cc1cc[n+](CC(=O)c2cc3ccccc3oc2=O)cc1 ?
CHO parental Ca: -6; TRPN1 ag: 1; GPR7 antag: 10; OX1R antag-1: 78*; TRPML3 agonist: 0; OX1R antag-2: -7; OX1R HTRF conf: 69*; CHO-K1 HTRF cnt: 86*

How did O=C(NCC1CCCO1)/C(=C/c1ccccc1F)NC(=O)c1ccccc1 (stereo unspecified) do in these assays?
CHO parental Ca: -9; GPR7 antag: -9; OX1R antag-1: -1; OX1R antag-2: 2

What do the screens show for `Cc1ccccc1SCC(=O)N/N=C/c1ccc(F)cc1`?
CHO parental Ca: -4; GPR7 antag: -4; OX1R antag-1: -3; OX1R antag-2: -11

How did O=C(NC1CCCC1)c1n[nH]c2ccccc12 do in these assays?
CHO parental Ca: 6; TRPN1 ag: 0; GPR7 antag: -6; OX1R antag-1: -1; TRPML3 agonist: 1; OX1R antag-2: -8

What do the screens show for `CC(=O)Nc1ccc(S(=O)(=O)NCCc2cc3ccc(C)c(C)c3[nH]c2=O)cc1`?
CHO parental Ca: -5; GPR7 antag: -20; OX1R antag-1: 38; OX1R antag-2: -7

How did CCOC(=O)c1c(-c2ccccc2)csc1NC(=O)CSc1nc(N)cc(N)n1 do in these assays?
CHO parental Ca: -18; TRPN1 ag: 0; GPR7 antag: 7; OX1R antag-1: 30; TRPML3 agonist: 1; OX1R antag-2: 1

Results for CC1CCC/C(=N/Nc2ccc([N+](=O)[O-])cc2[N+](=O)[O-])C1 (stereo unspecified) ?
CHO parental Ca: -15; TRPN1 ag: 2; GPR7 antag: -9; OX1R antag-1: 107*; TRPML3 agonist: 0; OX1R antag-2: -18; OX1R HTRF conf: 35; CHO-K1 HTRF cnt: 27*

Source: PubChem (The Scripps Research Institute Molecular Screening Center)
